Measurements from ChEMBL document CHEMBL4052694, “Discovery of novel 5-oxa-2,6-diazaspiro[3.4]oct-6-ene derivatives as potent, selective, and orally available somatostatin receptor subtype 5 (SSTR5) antagonists for treatment of type 2 diabetes mellitus” (Bioorg Med Chem, 2017).
In brackets after ≈: the same amount, converted by molar mass. Activity calls are given as the source filed them. The calls are words filed in the database; no cut-off is given here.

Tests used:
[1] = system: Mus musculus; experiment: Antidiabetic activity in HFD-fed C57BL/6J mouse assessed as increase in insulin secretion at 100 mg/kg, po pretreated for 1 hr followed by glucose challenge after 1 hr of compound dosing measured up to 120 mins post glucose challenge by OGTT
[2] = target: hERG (KCNH2) (Homo sapiens, UniProt Q12809); experiment: Inhibition of human ERG expressed in CHO cells assessed as decrease in peak tail current at 30 uM after 5 mins at -80 mV holding potential by patch clamp assay relative to control; assay type: cell-based; settings: CHO cells expressing human ERG
In short: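 hERG-expressing CHO cells grown at 32 °C in Ham's F-12 with 10% FBS and Geneticin. Population patch clamp, perforated with 100 µg/mL amphotericin B. PBS with Ca/Mg outside; 140 mM KCl, 2 mM MgCl2, 1 mM EGTA, 20 mM HEPES pH 7.3 inside. Holding -80 mV, step to 40 mV for 2 s, then -50 mV for 2 s. Peak tail current compared before and after 5 min with compound at 30 µM, n = 4.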

[3] = Total clearance in ICR mouse at 0.1 mg/kg, iv administered as cassette dose by LC/MS/MS analysis; assay type: ADME, organism-based; settings: in vivo
In short: (§1)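 Non-fasted male ICR mice, 8 weeks old, n = 3, dosed by cassette: 0.1 mg/kg iv, or 1 mg/kg po as a suspension in 0.5% methylcellulose. Plasma deproteinized with acetonitrile and measured by LC/MS/MS. AUC taken over 0–8 h.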

[4] = Tmax in ICR mouse at 1 mg/kg, po administered as cassette dose by LC/MS/MS analysis; assay type: ADME, organism-based; settings: in vivo
In short: as §1

[5] = Solubility of the compound in aqueous buffer solution at pH 6.8 after 18 hrs by HPLC analysis; assay type: physicochemical
In short: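 0.4 mg compound in 0.4 mL aqueous buffer, pH 6.8 (Japanese Pharmacopoeia second disintegration fluid). Shaken at 500 rpm at 37 °C for 18 h, then filtered; dissolved concentration measured by HPLC.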

[6] = system: Mus musculus; experiment: Antidiabetic activity in HFD-fed C57BL/6J mouse assessed as decrease in blood glucose AUC at 100 mg/kg, po pretreated for 1 hr followed by glucose challenge after 1 hr of compound dosing measured up to 120 mins post glucose challenge by OGTT; assay type: functional, organism-based
In short: (§2)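 Male C57BL/6J mice on high-fat diet for ten days. Fasted from morning and grouped by weight and blood glucose at 4 h. Vehicle (0.5% methylcellulose) or compound given orally at 5.5 h; oral glucose 5 g/kg given 1 h later.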

[7] = AUC (0 to 8 hrs) in ICR mouse at 1 mg/kg, po administered as cassette dose by LC/MS/MS analysis; assay type: ADME, organism-based; design: dose 1 mg/kg, time < 8 hr, route oral; settings: in vivo
In short: as §1

[8] = Oral bioavailability in ICR mouse at 1 mg/kg administered as cassette dose by LC/MS/MS analysis; assay type: ADME, organism-based; settings: in vivo
In short: as §1

[9] = system: Mus musculus; experiment: Antidiabetic activity in HFD-fed C57BL/6J mouse assessed as decrease in blood glucose level at 100 mg/kg, po pretreated for 1 hr followed by glucose challenge after 1 hr of compound dosing measured up to 120 mins post glucose challenge by OGTT; assay type: functional, organism-based
In short: as §2

[10] = system: Mus musculus; experiment: Antidiabetic activity in HFD-fed C57BL/6J mouse assessed as decrease in blood glucose level administered po pretreated for 1 hr followed by glucose challenge after 1 hr of compound dosing measured up to 120 mins post glucose challenge by OGTT; assay type: functional, organism-based
In short: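 Male C57BL/6J mice on high-fat diet for ten days. Fasted overnight and grouped by weight and blood glucose at 12.5 h. Compound given orally at 1, 3, 10 or 30 mg/kg in 0.5% methylcellulose at 15 h; oral glucose 5 g/kg at 16 h.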

[11] = Volume of distribution at steady state in ICR mouse at 0.1 mg/kg, iv administered as cassette dose by LC/MS/MS analysis; assay type: ADME, organism-based; settings: in vivo, read-out: Vdss
In short: as §1

[12] = Intrinsic clearance in mouse liver microsomes at 1 uM after 15 to 30 mins in presence of NADPH by LC/MS/MS analysis; assay type: ADME, microsome; settings: read-out: CLH
In short: (§3)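 Liver microsomes at 0.2 mg/mL protein in 50 mM potassium phosphate buffer pH 7.4 with compound at 1 µM. Reaction started with an NADPH-generating system (5 mM MgCl2, 5 mM glucose-6-phosphate, 0.5 mM β-NADP+, 1.5 U/mL G6PDH). Stopped with acetonitrile at 15 and 30 min; analysed by LC/MS/MS. Metabolic velocity taken from the slope of concentration versus time.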

[13] = Intrinsic clearance in human liver microsomes at 1 uM after 15 to 30 mins in presence of NADPH by LC/MS/MS analysis; assay type: ADME, microsome; settings: read-out: CLH
In short: as §3

[14] = system: Mus musculus; experiment: Toxicity in HFD-fed C57BL/6J mouse assessed as induction of hypoglycemia at 100 mg/kg, po after 1 hr; assay type: organism-based; settings: in vivo
[15] = target: Somatostatin receptor type 1 (Homo sapiens) (UniProt P30872); experiment: Inhibition of human SSTR1 at 10 uM by radioligand binding assay relative to control
[16] = Cmax in ICR mouse at 1 mg/kg, po administered as cassette dose by LC/MS/MS analysis; assay type: ADME, organism-based; design: dose 1 mg/kg, route oral; settings: in vivo
In short: as §1

[17] = system: Mus musculus; experiment: Antidiabetic activity in HFD-fed SSTR5 knockout C57BL/6J mouse assessed as decrease in blood glucose level administered po pretreated for 1 hr followed by glucose challenge after 1 hr of compound dosing measured up to 120 mins post glucose challenge by OGTT; assay type: functional, organism-based
[18] = target: Somatostatin receptor type 4 (Homo sapiens) (UniProt P31391); experiment: Inhibition of human SSTR4 at 10 uM by radioligand binding assay relative to control
[19] = target: Somatostatin receptor type 2 (Homo sapiens) (UniProt P30874); experiment: Inhibition of human SSTR2 at 10 uM by radioligand binding assay relative to control
[20] = target: Somatostatin receptor type 3 (Homo sapiens) (UniProt P32745); experiment: Inhibition of human SSTR3 at 10 uM by radioligand binding assay relative to control
[21] = target: T1, Somatostatin receptor type 5 (Mus musculus, UniProt O08858); experiment: Antagonist activity at mouse SSTR5 expressed in CHO cells assessed as inhibition of SST14-induced forskolin-stimulated intracellular cAMP level incubated for 15 mins followed by forskolin stimulation for 30 mins by HTRF assay; assay type: functional, cell-based
T1 sequence (O08858 whole entry): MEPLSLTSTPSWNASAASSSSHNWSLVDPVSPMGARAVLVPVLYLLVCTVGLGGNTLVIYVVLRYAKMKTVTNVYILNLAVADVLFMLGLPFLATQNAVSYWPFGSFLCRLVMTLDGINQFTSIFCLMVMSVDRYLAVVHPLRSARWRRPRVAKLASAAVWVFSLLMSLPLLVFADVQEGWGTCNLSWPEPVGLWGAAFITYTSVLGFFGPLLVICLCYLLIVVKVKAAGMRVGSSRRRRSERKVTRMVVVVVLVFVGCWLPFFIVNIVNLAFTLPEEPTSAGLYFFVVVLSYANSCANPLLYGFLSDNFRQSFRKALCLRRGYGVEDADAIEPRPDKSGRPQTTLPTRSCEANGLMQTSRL

[22] = target: Somatostatin receptor type 5 (Homo sapiens, UniProt P35346); experiment: Antagonist activity at human SSTR5 expressed in CHO cells assessed as inhibition of SST14-induced forskolin-stimulated intracellular cAMP level incubated for 15 mins followed by forskolin stimulation for 30 mins by HTRF assay; assay type: functional, cell-based
[23] = 1-octanol/aqueous buffer solution partition coefficient, log D of the compound at pH 7.4 by UV-vis/HPLC method; assay type: physicochemical
In short: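 Octanol/buffer partition coefficient at pH 7.4, estimated chromatographically by HPLC with UV–vis detection, using conditions adapted from a published method.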

Sequence of Somatostatin receptor type 5 (Homo sapiens, UniProt P35346) (P35346 whole entry): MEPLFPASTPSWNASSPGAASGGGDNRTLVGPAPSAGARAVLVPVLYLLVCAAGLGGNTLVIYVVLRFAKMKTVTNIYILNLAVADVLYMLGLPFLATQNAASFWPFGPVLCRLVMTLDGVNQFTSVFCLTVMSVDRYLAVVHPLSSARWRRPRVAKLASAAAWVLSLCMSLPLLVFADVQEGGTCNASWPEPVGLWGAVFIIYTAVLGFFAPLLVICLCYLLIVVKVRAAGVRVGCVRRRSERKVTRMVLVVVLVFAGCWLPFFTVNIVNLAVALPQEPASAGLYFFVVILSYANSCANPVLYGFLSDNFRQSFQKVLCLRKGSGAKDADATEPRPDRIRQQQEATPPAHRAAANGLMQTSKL
Sequence of hERG (KCNH2) (Q12809 whole entry): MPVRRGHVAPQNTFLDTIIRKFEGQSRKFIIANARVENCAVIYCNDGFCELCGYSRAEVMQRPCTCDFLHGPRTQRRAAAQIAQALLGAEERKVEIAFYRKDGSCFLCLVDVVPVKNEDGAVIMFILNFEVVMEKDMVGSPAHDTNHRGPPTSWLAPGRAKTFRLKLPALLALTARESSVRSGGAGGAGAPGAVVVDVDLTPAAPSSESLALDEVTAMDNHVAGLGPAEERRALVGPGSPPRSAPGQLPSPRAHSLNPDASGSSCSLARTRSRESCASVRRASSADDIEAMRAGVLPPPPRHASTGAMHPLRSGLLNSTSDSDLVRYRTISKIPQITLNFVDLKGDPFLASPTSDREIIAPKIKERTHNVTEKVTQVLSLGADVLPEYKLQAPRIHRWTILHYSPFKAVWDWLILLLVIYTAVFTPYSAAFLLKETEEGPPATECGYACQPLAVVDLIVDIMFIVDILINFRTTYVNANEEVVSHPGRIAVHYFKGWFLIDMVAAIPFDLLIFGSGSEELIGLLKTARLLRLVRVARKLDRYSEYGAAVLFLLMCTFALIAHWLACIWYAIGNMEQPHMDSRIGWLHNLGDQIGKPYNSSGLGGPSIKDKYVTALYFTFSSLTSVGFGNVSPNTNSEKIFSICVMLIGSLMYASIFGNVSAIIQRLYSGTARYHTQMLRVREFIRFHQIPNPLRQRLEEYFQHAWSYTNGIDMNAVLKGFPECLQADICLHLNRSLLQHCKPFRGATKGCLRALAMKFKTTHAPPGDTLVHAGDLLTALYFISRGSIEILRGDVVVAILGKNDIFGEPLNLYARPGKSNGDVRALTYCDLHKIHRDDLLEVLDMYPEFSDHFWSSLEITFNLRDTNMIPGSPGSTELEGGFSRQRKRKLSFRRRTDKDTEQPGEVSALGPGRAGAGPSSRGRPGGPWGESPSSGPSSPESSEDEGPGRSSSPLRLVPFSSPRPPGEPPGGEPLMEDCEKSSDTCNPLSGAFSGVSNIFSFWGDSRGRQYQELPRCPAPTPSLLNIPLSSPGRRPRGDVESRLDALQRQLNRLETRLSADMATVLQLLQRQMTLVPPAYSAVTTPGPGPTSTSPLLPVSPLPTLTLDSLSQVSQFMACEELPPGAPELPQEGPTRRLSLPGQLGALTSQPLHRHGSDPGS
Sequence of Somatostatin receptor type 2 (Homo sapiens) (P30874 whole entry): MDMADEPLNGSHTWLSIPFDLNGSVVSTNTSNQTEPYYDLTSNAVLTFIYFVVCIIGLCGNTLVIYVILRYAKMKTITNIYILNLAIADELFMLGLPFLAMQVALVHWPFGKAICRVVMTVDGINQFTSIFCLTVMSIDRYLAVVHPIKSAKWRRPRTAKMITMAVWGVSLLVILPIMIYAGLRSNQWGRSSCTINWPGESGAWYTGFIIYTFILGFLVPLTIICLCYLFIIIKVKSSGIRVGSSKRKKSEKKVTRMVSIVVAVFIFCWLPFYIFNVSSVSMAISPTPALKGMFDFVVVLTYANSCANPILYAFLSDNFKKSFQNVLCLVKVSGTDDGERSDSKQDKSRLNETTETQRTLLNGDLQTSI
Sequence of Somatostatin receptor type 1 (Homo sapiens) (P30872 whole entry): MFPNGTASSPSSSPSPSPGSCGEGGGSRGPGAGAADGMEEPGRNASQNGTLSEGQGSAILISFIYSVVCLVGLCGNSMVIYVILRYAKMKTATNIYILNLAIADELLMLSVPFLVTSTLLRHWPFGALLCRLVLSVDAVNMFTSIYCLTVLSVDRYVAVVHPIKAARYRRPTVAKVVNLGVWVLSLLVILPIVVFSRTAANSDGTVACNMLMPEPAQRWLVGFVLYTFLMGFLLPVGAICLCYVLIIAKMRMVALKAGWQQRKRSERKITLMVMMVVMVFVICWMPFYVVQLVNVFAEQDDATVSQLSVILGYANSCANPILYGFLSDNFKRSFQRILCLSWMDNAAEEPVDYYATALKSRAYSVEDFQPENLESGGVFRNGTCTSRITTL
Sequence of Somatostatin receptor type 4 (Homo sapiens) (P31391 whole entry): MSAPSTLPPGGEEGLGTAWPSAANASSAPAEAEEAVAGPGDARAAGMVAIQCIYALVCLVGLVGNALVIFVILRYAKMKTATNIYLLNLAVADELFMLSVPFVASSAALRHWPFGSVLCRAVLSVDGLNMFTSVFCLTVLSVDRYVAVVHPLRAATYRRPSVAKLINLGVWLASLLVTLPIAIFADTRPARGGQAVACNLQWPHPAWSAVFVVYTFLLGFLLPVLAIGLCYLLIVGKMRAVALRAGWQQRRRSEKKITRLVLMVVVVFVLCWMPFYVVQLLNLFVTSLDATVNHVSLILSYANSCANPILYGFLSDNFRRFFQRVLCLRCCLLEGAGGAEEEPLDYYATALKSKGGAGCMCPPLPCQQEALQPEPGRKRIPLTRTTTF
Sequence of Somatostatin receptor type 3 (Homo sapiens) (P32745 whole entry): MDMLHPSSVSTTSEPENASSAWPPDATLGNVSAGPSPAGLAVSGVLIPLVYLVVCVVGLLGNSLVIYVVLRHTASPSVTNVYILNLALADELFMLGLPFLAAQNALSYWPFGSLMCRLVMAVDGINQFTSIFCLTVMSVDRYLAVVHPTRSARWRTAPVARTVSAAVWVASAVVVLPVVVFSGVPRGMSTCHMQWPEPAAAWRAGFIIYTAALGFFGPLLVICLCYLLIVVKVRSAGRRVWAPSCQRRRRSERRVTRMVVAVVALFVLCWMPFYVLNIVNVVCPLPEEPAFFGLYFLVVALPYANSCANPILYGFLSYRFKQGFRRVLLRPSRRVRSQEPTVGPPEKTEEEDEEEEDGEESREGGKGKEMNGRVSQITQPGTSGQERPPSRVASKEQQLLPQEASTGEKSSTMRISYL

Row | Compound | IC50 [21] [nM] | IC50 [22] [nM] | logD [23] | inhibition at 5 min, 30 µM [2] [%] | other results
1 | CCOc1cc(CN2CC3(CC(N4CCC(C(=O)O)CC4)=NO3)C2)cc(OCC)c1-c1ccc(F)cc1 |  |  |  | 5.6 | Activity [1]: Active; clearance [3]: 29.3 mL/min/kg; Tmax [4]: 2 h; solubility at 18 h [5]: 260 µg/mL (≈ 508 µM); Activity [6]: Active; AUC(0-t) at 8 h [7]: 332 ng·h/mL; bioavailability [8]: 58%; Activity [9]: Active; Activity [10]: Dose-dependent effect; Vd [11]: 3.05 L/kg; microsomal CLint at 1 µM [12]: 19 µL/min/mg; microsomal CLint at 1 µM [13]: < 10 µL/min/mg; Activity [14]: Non-Toxic; inhibition [15]: 11%; Cmax [16]: 74.8 ng/mL; Activity [17]: inactive; inhibition [18]: 10%; inhibition [19]: 8%; inhibition [20]: 14%
2 | CCOc1cc(CN2CC3(CC(N4CC(C(=O)O)C4)=NO3)C2)cc(OCC)c1-c1ccc(F)cc1 | 120 | 200 | 2.9 | 8.1 | 
3 | CCOc1cc(CN2CC3(CC(c4ccc(CC(=O)O)cc4)=NO3)C2)cc(OCC)c1-c1ccc(F)cc1 | 74 | 220 |  |  | 
4 | CCOc1cc(CN2CC3(CC(c4ccccc4C(=O)O)=NO3)C2)cc(OCC)c1-c1ccc(F)cc1 | > 10000 | > 10000 | 3.1 | 4.5 | 
5 | CCOc1cc(CN2CC3(CC(c4ccc(C(=O)O)cc4Cl)=NO3)C2)cc(OCC)c1-c1ccc(F)cc1 | 31 | 46 | 3.5 | 40 | 
6 | CCOc1cc(CN2CC3(CC([C@H]4CC[C@@H](C(=O)O)CC4)=NO3)C2)cc(OCC)c1-c1ccc(F)cc1 | 210 | 130 | 3.3 | 33 | 

More lines, main results first:

Row | IC50 [21] [nM] | IC50 [22] [nM] | logD [23] | Compound | inhibition at 5 min, 30 µM [2] [%] | other results
7 | 20 | 61 |  | CCOc1cc(CN2CC3(CC(c4ccc(C(=O)O)cn4)=NO3)C2)cc(OCC)c1-c1ccc(F)cc1 |  | 
8 | 38 | 30 | 3.2 | CCOc1cc(CN2CC3(CC([C@H]4CC[C@H](C(=O)O)CC4)=NO3)C2)cc(OCC)c1-c1ccc(F)cc1 | 15 | 
9 | 48 | 190 | 2.9 | CCOc1cc(CN2CC3(CC(N4CCC(C(=O)O)C4)=NO3)C2)cc(OCC)c1-c1ccc(F)cc1 (stereo not given) | 17 | 
10 | 980 | 2800 |  | CCOc1cc(CN2CC3(CC(c4ccccc4)=NO3)C2)cc(OCC)c1-c1ccc(F)cc1 |  | 
